According to publication PMC8112392 (Science signaling, 2021):
“Also recorded” adds a separate entry of the source. Where two headings read alike, the source gives them in different places.

Key:
[1] = system: Tlp10^LBD; assay: Glycan and small molecule array binding of purified Tlp10 LBD; set-up: species or system C. jejuni; conditions: for interaction of Tlp10^LBD with complex glycans: glycan array; for array: binding to Tlp10^LBD on glycan / small molecule array
[2] = target: Tlp10^LBD N115A (Campylobacter jejuni, UniProt Q0PCA6, N115A); assay: biochemical; assay type: binding, C. jejuni
[3] = target: Tlp10^LBD N120A (Campylobacter jejuni, UniProt Q0PCA6, N120A); assay: biochemical; assay type: binding, C. jejuni
[4] = system: C. jejuni 11168-O; assay: μ-Slide chemotactic cell migration visualisation; assay type: cell-based; conditions: time-lapse imaging, 10 mM ligand
How it was run: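 Wild-type, Δtlp10 and complemented C. jejuni 11168-O cells are FITC-labelled. In a μ-Slide, the left reservoir holds bacterial suspension, and the right reservoir and transition zone hold PBS. Once cells near the transition zone, isoleucine or arginine is added to the right reservoir (final 10 mM). In the sequential test, arginine is added at 20 sec after partial migration toward isoleucine. Migration is recorded by time-lapse video at 40× magnification.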

[5] = target: T1, Tlp10^LBD wild type (Campylobacter jejuni, UniProt Q0PCA6); assay: biochemical; assay type: binding; conditions: for Kd: SPR, n = 3; for SPR: binding to Tlp10^LBD by SPR
[6] = target: T1, Tlp10^LBD wild type; assay type: binding; conditions: competition SPR, compounds at 10x KD
[7] = target: Tlp10^LBD Y70A (Campylobacter jejuni, UniProt Q0PCA6, Y70A); assay: biochemical; assay type: binding, C. jejuni
[8] = system: C. jejuni 11168-O; assay type: cell-based; conditions: nutrient-depleted chemotaxis assay, 2 mM ligand
[9] = target: Tlp10^LBD H193A (Campylobacter jejuni, UniProt Q0PCA6, H193A); assay: biochemical; assay type: binding, C. jejuni
[10] = system: C. jejuni 11168-O adherence to Caco-2, HCT116 and HCT116MUC1 cells; assay: Adherence of C. jejuni to cultured human cells with glycan competition; assay type: cell-based; conditions: 11168-O wild-type and Δtlp10^LBDc strains, 5 mM glycan
[11] = system: C. jejuni 11168-O; assay: μ-Slide chemotaxis cell enumeration assay; assay type: cell-based; conditions: 10 mM chemoeffector
How it was run: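 Wild-type, Δtlp10LBD and complemented strains are harvested from MHA plates into PBS, adjusted to OD600 1 and mixed 1:1 (vol:vol) with 1% LMT. The opposite μ-Slide reservoir holds chemoeffector (final 10 mM) in LMT (final 0.35%). Slides are incubated 3 h at 42°C, microaerobic. Cells in the chemoeffector reservoir are enumerated by viable count. Three biological repeats are run, each in triplicate.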

[12] = system: C. jejuni 11168-O; assay: Biofilm assay; assay type: cell-based; conditions: 10 mM galactose
[13] = KD Tlp10^LBD Wild-type, Table 2, mean ± s.d.
[14] = KD, wild-type Tlp10^LBD, mean ± SD
[15] = read-out: KD Tlp10^LBD N115A, SPR, mean ± s.d., n = 3
[16] = read-out: KD Tlp10^LBD N120A, SPR, mean ± s.d., n = 3
[17] = read-out: KD Tlp10^LBD Wild-type, Table 2, mean ± s.d.
[18] = read-out: KD Tlp10^LBD Y70A, SPR, mean ± s.d., n = 3
[19] = read-out: KD Tlp10^LBD H193A, SPR, mean ± s.d., n = 3

Molecule: CC(=O)N[C@@H](C=O)[C@@H](O[C@@H]1O[C@H](CO)[C@H](O)[C@H](O)[C@H]1O)[C@H](O[C@@H]1O[C@@H](C)[C@@H](O)[C@@H](O)[C@@H]1O)[C@H](O)CO [Lewis^a antigen]
- interaction of Tlp10^LBD with complex glycans [1]: interacted

Molecule: N=C(N)NCCC[C@H](N)C(=O)O [arginine]
- Kd [2]: 41.9 ± 12 µM
- Kd [3]: 50.1 ± 8 µM
- Tlp10-mediated chemotactic response type [4]: chemorepellent response
- Kd [5, 13]: 27.9 ± 3 µM
- Kd [5, 14]: 27.9 ± 3 µM
- SPR [5]: +
- ligand-binding site on Tlp10^LBD [6]: site A
- Kd [7]: 19.1 ± 12 µM
- Tlp10-mediated chemotactic response type [8]: repellent response
- migration of Δtlp10^LBD strain towards ligand compared to wild-type [8]: increase in migration
- array [1]: +
- Kd [9]: 29 ± 8 µM

Molecule: N[C@@H](CC(=O)O)C(=O)O [aspartate]
- Kd [2]: 29.5 ± 8 µM
- Kd [3]: 48 ± 7 µM
- Kd [5, 13]: 32.3 ± 10 µM
- Kd [5, 14]: 32.3 ± 10 µM
- SPR [5]: +
- ligand-binding site on Tlp10^LBD [6]: both site A and site B with a preference for site B
- Kd [7]: 38.9 ± 11 µM
- Tlp10-mediated chemotactic response type [8]: attractants
- array [1]: +
- Kd [9]: 30.9 ± 9 µM

Molecule: C[C@H](O)[C@@H](O)[C@@H](O)[C@H](O)C=O [fucose]
- Kd [2]: 22 ± 2 µM
- Kd [3]: 19.2 ± 4 µM
- Kd [5, 13]: 30 ± 4.1 µM
- Kd [5, 14]: 30 ± 4.1 µM
- SPR [5]: +
- ligand-binding site on Tlp10^LBD [6]: site B
- Kd [7]: 34 ± 7 µM
- Tlp10-mediated chemotactic response type [8]: attractants
- effect on adherence to all cell lines tested [10]: suppressed the adherence; also recorded: less effective than that by galactose
- array [1]: +
- Kd [9]: 28 ± 3 µM
- Tlp10-mediated chemotactic response type [11]: attractant response
- migration of Δtlp10^LBD cells toward ligand compared with wild-type [11]: decreased

Molecule: O=C[C@H](O)[C@@H](O)[C@@H](O)[C@H](O)CO [galactose]
- SPR [5]: +
- ligand-binding site on Tlp10^LBD [6]: site B
- Tlp10-mediated chemotactic response type [8]: repellent
- migration of Δtlp10^LBD strain towards ligand compared to wild-type [8]: One-log increase in migration
- effect on adherence to all cell lines tested [10]: suppressed the adherence
- reduction of biofilm formation compared to untreated cells ([12]; wild-type C. jejuni 11168-O): up to 46%
- change in biofilm formation ([12]; Δtlp10^LBD mutant): no significant change
- array [1]: +
- Tlp10-mediated chemotactic response type [11]: repellent response
- migration of Δtlp10^LBD cells toward ligand compared with wild-type [11]: increased

Molecule: CC[C@H](C)[C@H](N)C(=O)O [isoleucine]
- Kd [2]: 48.1 ± 5 µM
- Kd [3]: 51.2 ± 1.2 µM
- Tlp10-mediated chemotactic response type [4]: chemoattractant response
- Kd [5, 13]: 37.9 ± 7 µM
- Kd [5, 14]: 37.9 ± 7 µM
- SPR [5]: +
- ligand-binding site on Tlp10^LBD [6]: site A
- Kd [7]: 28.1 ± 6 µM
- Tlp10-mediated chemotactic response type [8]: attractants
- array [1]: +
- Kd [9]: 30.8 ± 7 µM

Molecule: O=C(O)CC(O)C(=O)O (stereo not shown) [malate]
- Kd [2]: 176 ± 10 µM
- Kd [3]: 215 ± 31 µM
- Kd [5, 13]: 168 ± 19 µM
- Kd [5, 14]: 168 ± 19 µM
- SPR [5]: +
- ligand-binding site on Tlp10^LBD [6]: site B
- Kd [7]: 184 ± 14 µM
- Tlp10-mediated chemotactic response type [8]: attractants
- Kd [9]: 161 ± 23 µM

Molecule: OC[C@H]1OC(O)[C@@H](O)[C@@H](O)[C@@H]1O (stereo partly shown) [mannose]
- Kd [2]: 52.1 ± 10 µM
- Kd [3]: 46.4 ± 12 µM
- Kd [5, 13]: 39.6 ± 9 µM
- Kd [5, 14]: 39.6 ± 9 µM
- SPR [5]: +
- ligand-binding site on Tlp10^LBD [6]: site B
- Kd [7]: 43.3 ± 3 µM
- Tlp10-mediated chemotactic response type [8]: attractants
- array [1]: +
- Kd [9]: 32.1 ± 12 µM
- Tlp10-mediated chemotactic response type [11]: attractant response
- migration of Δtlp10^LBD cells toward ligand compared with wild-type [11]: decreased

Molecule: c1ncc2nc[nH]c2n1 [purine]
- Kd [2]: 29 ± 8 µM
- Kd [3]: 34 ± 3 µM
- Kd [5, 13]: 21 ± 6 µM
- Kd [5, 14]: 21 ± 6 µM
- SPR [5]: +
- ligand-binding site on Tlp10^LBD [6]: site A
- Kd [7]: 16 ± 1 µM
- migration of Δtlp10^LBD strain towards ligand compared to wild-type [8]: not significantly affected
- array [1]: +
- Kd [9]: 19 ± 2 µM

Molecule: CC(=O)N[C@H]1[C@H]([C@H](O)[C@H](O)CO)OC(O)(C(=O)O)C[C@@H]1O (stereo partly shown) [sialic acid]
- Kd [2]: 34.9 ± 13 µM
- Kd [3]: 37.1 ± 6 µM
- Kd [5, 13]: 29.3 ± 6.9 µM
- Kd [5, 14]: 29.3 ± 6.9 µM
- SPR [5]: +
- ligand-binding site on Tlp10^LBD [6]: site B
- Kd [7]: 24.1 ± 7 µM
- array [1]: +
- Kd [9]: 20.4 ± 9 µM
- migration of Δtlp10^LBD cells toward ligand compared with wild-type [11]: No significant differences

Molecule: Cc1ncc(C[n+]2csc(CCO)c2C)c(N)n1 [thiamine]
- Kd [2]: 49.2 ± 10 µM
- Kd [3]: 58.3 ± 9 µM
- Kd [5, 13]: 59.4 ± 13 µM
- Kd [5, 14]: 59.4 ± 13 µM
- SPR [5]: +
- ligand-binding site on Tlp10^LBD [6]: both site A and site B with a preference for site B
- Kd [7]: 62 ± 17 µM
- Tlp10-mediated chemotactic response type [8]: repellent response
- migration of Δtlp10^LBD strain towards ligand compared to wild-type [8]: increase in migration
- array [1]: +
- Kd [9]: 50.6 ± 6 µM

Molecule: O=C(O)CCC(=O)C(=O)O [α-ketoglutarate]
- Kd [2, 15]: 630 ± 27 µM
- Kd [3, 16]: 580 ± 43 µM
- Kd ([5]; wild-type Tlp10^LBD, mean ± SD): 403 ± 13 µM
- SPR [5]: +
- Kd [5, 17]: 403 ± 13 µM
- ligand-binding site on Tlp10^LBD [6]: site A
- Kd [7, 18]: 385 ± 40 µM
- migration of Δtlp10^LBD strain towards ligand compared to wild-type [8]: not significantly affected
- Kd [9, 19]: 370 ± 63 µM

Molecule: Fucα1–2Galβ1–3GalNAcβ1–4(Neu5Acα2–3) Galβ1–4Glc [human ganglioside GM1]
- interaction of Tlp10^LBD with complex glycans [1]: interacted

Molecule: fumarate
- Kd [2, 15]: 242 ± 30 µM
- Kd [3, 16]: 317 ± 34 µM
- Kd ([5]; wild-type Tlp10^LBD, mean ± SD): 282 ± 68 µM
- SPR [5]: +
- Kd [5, 17]: 282 ± 68 µM
- ligand-binding site on Tlp10^LBD [6]: site A
- Kd [7, 18]: 185 ± 25 µM
- Tlp10-mediated chemotactic response type [8]: attractants
- array [1]: +
- Kd [9, 19]: 213 ± 59 µM

Molecule: rhamnose
- Kd [2, 15]: 18.2 ± 1.9 µM
- Kd [3, 16]: 17.9 ± 3.7 µM
- SPR [5]: +
- Kd [5, 17]: 11.1 ± 2 µM
- ligand-binding site on Tlp10^LBD [6]: site B
- Kd [7, 18]: 8.2 ± 3 µM
- migration of Δtlp10^LBD strain towards ligand compared to wild-type [8]: not significantly affected
- array [1]: +
- Kd [9, 19]: 9.8 ± 0.95 µM
- migration of Δtlp10^LBD cells toward ligand compared with wild-type [11]: No significant differences
